The values below come from ChEMBL document CHEMBL4130436, “Meroterpenoids from a Medicinal Fungus Antrodia cinnamomea” (2017).

Assay [1] has as its system A549. In words: Growth inhibition of human A549 cells after 48 hrs by SRB assay. The class given is functional. The note with it: A549, 48 h. Put shortly: (§1)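 Cells (from ATCC) grown in RPMI-1640 with 10% FBS and penicillin/streptomycin/amphotericin B, 37 °C, 5% CO2. Seeded overnight, then exposed to various compound concentrations for 48 h. A time-zero plate fixed with 10% TCA at dosing. After treatment, cells fixed with 10% TCA, stained with 0.4% SRB in 1% acetic acid, lysed in 10 mM Trizma base, A515 read. GI50 = concentration giving 50% reduction of the control protein increase.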

Assay [2] deals with PC-3. In words: Growth inhibition of human PC3 cells after 48 hrs by SRB assay. It is filed as functional. The note with it: PC-3, 48 h. Put shortly:
as §1
In general terms: Sulforhodamine B stains cellular protein and so reports cell mass.

Broadly, the GI50 is the concentration at which growth is held to half of that of the control. A high value points to lower sensitivity of the cells. `COC1=C(OC)[C@H](O)[C@H](C/C=C(\C)CC/C=C(\C)C/C=C/C(C)(C)O)[C@@H](C)C1=O`: the GI50 in assay [1] was 23.8 µM; in assay [2], over 30 µM.
Taken in the same sequence, the figures for `COc1cc2c(c(C)c1O)C=C[C@](C)(CC/C=C(\C)CCC=C(C)C)O2` were over 30 µM and over 30 µM.
Taken in the same sequence, the figures for `COC1=C[C@H](O)[C@H](C/C=C(\C)CC/C=C(\C)C[C@@H]2C[C@@H](C)C(=O)O2)[C@@H](C)C1=O` were over 30 µM and over 30 µM.
For `COC1=C[C@H](O)[C@H](C/C=C(\C)CC/C=C(\C)C[C@H](O)/C=C(\C)CO)[C@@H](C)C1=O`, in that order: over 30 µM and over 30 µM.
In the case of `COC1=C(OC)[C@H](OC(C)=O)[C@H](C/C=C(\C)CC/C=C(\C)C[C@H](O)/C=C(\C)C(=O)O)[C@@H](C)C1=O`, the GI50 in assay [1] and in assay [2] was over 30 µM each time.
Consider `COC1=C(OC)[C@H](OC(C)=O)[C@H](C/C=C(\C)CC/C=C(\C)C[C@H](O)/C=C(\C)CO)[C@@H](C)C1=O`, for which the results for the GI50 in assay [1] and in assay [2] were 29 µM and over 30 µM, respectively.
Take `COC1=C(OC)[C@H](OC(C)=O)[C@H](C/C=C(\C)CC/C=C(\C)C[C@@H]2C[C@@H](C)C(=O)O2)[C@@H](C)C1=O`: the GI50 was 11.3 µM in assay [1] and over 30 µM in assay [2].
For `COC1=C[C@H](O)[C@H](C/C=C(\C)CC/C=C(\C)CCC=C(C)C)[C@@H](C)C1=O`, in that order: 16.4 µM and over 30 µM.
Take `COC1=C(OC)[C@H](O)[C@H](C/C=C(\C)CC/C=C(\C)CCCC(C)CO)[C@@H](C)C1=O` (stereo not given in full): the figures for the GI50 in assay [1] and in assay [2] were 7.1 µM and over 30 µM, respectively.
`COC1=C(OC)C(=O)C(C/C=C(\C)CC/C=C(\C)CCC=C(C)C)=C(C)C1=O`: the GI50 in assay [1] and in assay [2] was over 30 µM throughout.
With `COC1=C(O)[C@H](O)[C@H](C/C=C(\C)CC/C=C(\C)C[C@H](O)/C=C(\C)CO)[C@@H](C)C1=O`, the GI50 in assay [1] and in assay [2] was over 30 µM each time.
As to `COC1=C(OC)[C@H](O)[C@H](C/C=C(\C)CC/C=C(\C)C[C@H](O)C=C(C)C)[C@@H](C)C1=O`, the GI50 in assay [1] was 9.6 µM; in assay [2], over 30 µM.
For `COC1=C(OC)[C@H](O)[C@H](C/C=C(\C)CC/C=C(\C)C[C@@H]2C[C@@H](C)C(=O)O2)[C@@H](C)C1=O`, in that order: 14.1 µM and over 30 µM.
Taken in the same sequence, the figures for `COC1=C(OC)C(=O)C(C/C=C(\C)CC/C=C(\C)C[C@H](O)C=C(C)C)=C(C)C1=O` were over 30 µM and over 30 µM.
Taken in the same sequence, the figures for `COC1=CC(=O)C(C/C=C(\C)CC/C=C(\C)CCC=C(C)C)=C(C)C1=O` were over 30 µM and over 30 µM.
For `COC1=C(OC)[C@H](O)[C@H](C/C=C(\C)CC/C=C(\C)CC/C=C(\C)CO)[C@@H](C)C1=O`, the GI50 in assay [1] was 8.2 µM; in assay [2], over 30 µM.
For `COC1=C(OC)[C@H](O)[C@H](C/C=C(\C)CC/C=C(\C)C[C@H](O)/C=C(\C)CO)[C@@H](C)C1=O`, in that order: 12 µM and over 30 µM.
Taken in the same sequence, the figures for `COC1=C(OC)[C@H](OC(C)=O)[C@H](C/C=C(\C)CC/C=C(\C)C[C@H](O)C=C(C)C)[C@@H](C)C1=O` were 20.7 µM and over 30 µM.
Taken in the same sequence, the figures for `COC1=C(OC)[C@H](O)[C@H](C/C=C(\C)CC/C=C(\C)CCC=C(C)C)[C@@H](C)C1=O` [ANTROQUINONOL] were 5.7 µM and 13.5 µM.
With `O=c1[nH]cc(F)c(=O)[nH]1` [FLUOROURACIL], the GI50 in assay [1] is 4.2 µM; in assay [2] it was 11.7 µM.
